Activity calls are given as the source filed them. The rule behind the calls is not given here.
Legend:
Format in all cases: functional
NCI-H460 [1] = test: Growth inhibition of human NCI-H460 cells after 48 hrs by sulforhodamine B assay; details: NCI-H460, 48 h
Summary of the method: (§1)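 SRB assay in MCF-7, NCI-H460 (5.0 × 10⁴ cells/mL) and A375-C5 (7.5 × 10⁴ cells/mL) grown in RPMI-1640 with 5% FBS. Cells attached overnight, then were exposed 48 h to five serial dilutions (top 150 or 50 µM; DMSO ≤0.25%). Cells were TCA-fixed, SRB-stained and read at A492. GI₅₀ taken from dose-response curves. Mean ± SEM, ≥3 independent experiments in duplicate.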

MCF7 = test: Growth inhibition of human MCF7 cells after 48 hrs by sulforhodamine B assay; details: MCF7, 48 h; summary of the method: as §1
[2] = Growth inhibition of human A375-C5 cells after 48 hrs by sulforhodamine B assay; details: A375-C5, 48 h; summary of the method: as §1
NCI-H460 [3] = test: Cell cycle arrest in human NCI-H460 cells assessed as increase in cell accumulation in G1 phase at 2.7 uM after 48 hrs by propidium iodide staining-based flow cytometry
NCI-H460 [4] = test: Cell cycle arrest in human NCI-H460 cells assessed as decrease in cell accumulation in S phase at 2.7 uM after 48 hrs by propidium iodide staining-based flow cytometry
NCI-H460 [5] = test: Cell cycle arrest in human NCI-H460 cells assessed as decrease in cell accumulation in G2/M phase at 2.7 uM after 48 hrs by propidium iodide staining-based flow cytometry
NCI-H460 [6] = test: Induction of apoptosis in human NCI-H460 cells assessed as apoptotic cells at 2.7 uM after 48 hrs using annexin-V FITC/PI staining by flow cytometry (reference value: 8.4 to 11.2%)
NCI-H460 [7] = test: Cell cycle arrest in human NCI-H460 cells assessed as increase in cell accumulation in G1 phase at 12.6 uM after 48 hrs by propidium iodide staining-based flow cytometry
NCI-H460 [8] = test: Induction of apoptosis in human NCI-H460 cells assessed as apoptotic cells at 12.6 uM after 48 hrs using annexin-V FITC/PI staining by flow cytometry (reference value: 8.4 to 11.2%)
NCI-H460 [9] = test: Cell cycle arrest in human NCI-H460 cells assessed as decrease in cell accumulation in G2/M phase at 12.6 uM after 48 hrs by propidium iodide staining-based flow cytometry
NCI-H460 [10] = test: Cell cycle arrest in human NCI-H460 cells assessed as decrease in cell accumulation in S phase at 12.6 uM after 48 hrs by propidium iodide staining-based flow cytometry
NCI-H460 [11] = test: Induction of apoptosis in human NCI-H460 cells assessed as apoptotic cells at 3.9 uM after 48 hrs using annexin-V FITC/PI staining by flow cytometry (reference value: 8.4 to 11.2%)
NCI-H460 [12] = test: Cell cycle arrest in human NCI-H460 cells assessed as decrease in cell accumulation in S phase at 3.9 uM after 48 hrs by propidium iodide staining-based flow cytometry
NCI-H460 [13] = test: Cell cycle arrest in human NCI-H460 cells assessed as increase in cell accumulation in G1 phase at 3.9 uM after 48 hrs by propidium iodide staining-based flow cytometry
NCI-H460 [14] = test: Cell cycle arrest in human NCI-H460 cells assessed as decrease in cell accumulation in G2/M phase at 3.9 uM after 48 hrs by propidium iodide staining-based flow cytometry
NCI-H460 [15] = test: Induction of apoptosis in human NCI-H460 cells assessed as apoptotic cells at 4.9 uM after 48 hrs using annexin-V FITC/PI staining by flow cytometry (reference value: 8.4 to 11.2%)
NCI-H460 [16] = test: Cell cycle arrest in human NCI-H460 cells assessed as decrease in cell accumulation in G2/M phase at 4.9 uM after 48 hrs by propidium iodide staining-based flow cytometry
NCI-H460 [17] = test: Cell cycle arrest in human NCI-H460 cells assessed as increase in cell accumulation in G1 phase at 4.9 uM after 48 hrs by propidium iodide staining-based flow cytometry
NCI-H460 [18] = test: Cell cycle arrest in human NCI-H460 cells assessed as decrease in cell accumulation in S phase at 4.9 uM after 48 hrs by propidium iodide staining-based flow cytometry
NCI-H460 [19] = test: Cell cycle arrest in human NCI-H460 cells assessed as increase in cell accumulation in G1 phase at 4.1 uM after 48 hrs by propidium iodide staining-based flow cytometry
NCI-H460 [20] = test: Induction of apoptosis in human NCI-H460 cells assessed as apoptotic cells at 4.1 uM after 48 hrs using annexin-V FITC/PI staining by flow cytometry (reference value: 8.4 to 11.2%)
NCI-H460 [21] = test: Cell cycle arrest in human NCI-H460 cells assessed as decrease in cell accumulation in S phase at 4.1 uM after 48 hrs by propidium iodide staining-based flow cytometry
NCI-H460 [22] = test: Cell cycle arrest in human NCI-H460 cells assessed as decrease in cell accumulation in G2/M phase at 4.1 uM after 48 hrs by propidium iodide staining-based flow cytometry
NCI-H460 [23] = test: Cell cycle arrest in human NCI-H460 cells assessed as decrease in cell accumulation in S phase at 6.8 uM after 48 hrs by propidium iodide staining-based flow cytometry
NCI-H460 [24] = test: Cell cycle arrest in human NCI-H460 cells assessed as increase in cell accumulation in G1 phase at 6.8 uM after 48 hrs by propidium iodide staining-based flow cytometry
NCI-H460 [25] = test: Induction of apoptosis in human NCI-H460 cells assessed as apoptotic cells at 6.8 uM after 48 hrs using annexin-V FITC/PI staining by flow cytometry (reference value: 8.4 to 11.2%)
NCI-H460 [26] = test: Cell cycle arrest in human NCI-H460 cells assessed as decrease in cell accumulation in G2/M phase at 6.8 uM after 48 hrs by propidium iodide staining-based flow cytometry

SMILES | GI50 (NCI-H460 [1]) | GI50 (MCF7) | GI50 [2] | also measured
CC1(C)CCc2c(c(O)c(O)c3c(=O)cc(-c4ccccc4)oc23)O1 | 17.7 µM | 21 µM | 27.4 µM | 
CC(C)=CCOc1c(OCC=C(C)C)c(O)c2c(=O)cc(-c3ccccc3)oc2c1CC=C(C)C | > 150 µM | > 150 µM | > 150 µM | 
O=c1cc(-c2ccccc2)oc2cc(O)c(O)c(O)c12 [BAICALEIN] | 26.7 µM | 32.8 µM | 7.7 µM | 
CC(C)=CCOc1ccc2c(=O)c(OCC=C(C)C)c(-c3ccccc3)oc2c1 | 51.9 µM | 63.3 µM | 59 µM | 
CC1(C)CCc2c(ccc3c(=O)c(O)c(-c4ccccc4)oc23)O1 | 2.7 µM | 3.7 µM | 2.3 µM | Activity (NCI-H460 [3]): Active; Activity (NCI-H460 [4]): Active; Activity (NCI-H460 [5]): Active; Activity (NCI-H460 [6]): 13.1%
CC(C)=CCC/C(C)=C/COc1cc2oc(-c3ccccc3)cc(=O)c2c(O)c1OC/C=C(\C)CCC=C(C)C | > 150 µM | > 150 µM | > 150 µM | 
CC(C)=CCC/C(C)=C/COc1c(OC/C=C(\C)CCC=C(C)C)c(O)c2c(=O)cc(-c3ccccc3)oc2c1C/C=C(\C)CCC=C(C)C | > 150 µM | > 150 µM | > 150 µM | 
CC(C)=CCOc1ccc2c(=O)c(O)c(-c3ccccc3)oc2c1 | 12.6 µM | 14 µM | 30.3 µM | Activity (NCI-H460 [7]): Active; Activity (NCI-H460 [8]): 11.9%; Activity (NCI-H460 [9]): Active; Activity (NCI-H460 [10]): Active
CC1Oc2ccc3c(=O)c(O)c(-c4ccccc4)oc3c2C1(C)C (configuration not stated) | 3.9 µM | 4.5 µM | 7.6 µM | Activity (NCI-H460 [11]): 9.5%; Activity (NCI-H460 [12]): Active; Activity (NCI-H460 [13]): Active; Activity (NCI-H460 [14]): Active
CC(C)=CCC/C(C)=C/COc1ccc2c(=O)c(O)c(-c3ccccc3)oc2c1 | 4.9 µM | 6.4 µM | 7.2 µM | Activity (NCI-H460 [15]): 12%; Activity (NCI-H460 [16]): Active; Activity (NCI-H460 [17]): Active; Activity (NCI-H460 [18]): Active
CC1Oc2c(O)c(O)c3c(=O)cc(-c4ccccc4)oc3c2C1(C)C (configuration not stated) | 40.6 µM | 43.7 µM | 47.7 µM | 
CC(C)=CCC/C(C)=C/COc1cc2oc(-c3ccccc3)cc(=O)c2c(O)c1O | 4.1 µM | 4.4 µM | 5.3 µM | Activity (NCI-H460 [19]): >10%; Activity (NCI-H460 [20]): 18.8%; Activity (NCI-H460 [21]): Active; Activity (NCI-H460 [22]): Active
CC(C)=CCC/C(C)=C/COc1ccc2c(=O)c(OC/C=C(\C)CCC=C(C)C)c(-c3ccccc3)oc2c1 | 55 µM | 66.5 µM | 58.5 µM | 
O=c1c(O)c(-c2ccccc2)oc2cc(O)ccc12 [3,7-DIHYDROXYFLAVONE] | 15.4 µM | 17.4 µM | 23 µM | 
CC(C)=CCOc1cc2oc(-c3ccccc3)cc(=O)c2c(O)c1OCC=C(C)C | > 150 µM | > 150 µM | > 150 µM | 
CC(C)=CCOc1cc2oc(-c3ccccc3)cc(=O)c2c(O)c1O | 6.8 µM | 9.1 µM | 9.2 µM | Activity (NCI-H460 [23]): Active; Activity (NCI-H460 [24]): >10%; Activity (NCI-H460 [25]): 9.1%; Activity (NCI-H460 [26]): Active

Reference: ChEMBL document CHEMBL1781896, “Prenylated derivatives of baicalein and 3,7-dihydroxyflavone: synthesis and study of their effects on tumor cell lines growth, cell cycle and apoptosis” (2011)
